From PubChem BioAssay
The source made the active and inactive calls.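 The calls were made as follows, unless noted: active = Her2 level under about 52% in both replicate screens, with viability over 70% of control (limit read from the data); inconclusive = Her2 under the limit in one screen only, or viability under 70%; inactive = Her2 level above the set limit.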

Tests used:
[1] = reducers of endogenous Her2 protein level, primary screen, SKBR3 breast tumor cells, AlphaScreen, ATP viability (AID 461); details: 18-24 h, measured here: SKBR3 viability, ATP luminescence, at 10 µM;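 as to Her2 level: lower value means less Her2 protein in the cells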;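 as to viability: percent of carrier control wells set as 100% viability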
[2] = target: Receptor tyrosine-protein kinase erbB-2 (Homo sapiens) (UniProt P04626); assay: as above; details: 18-24 h, at 10 µM, stronger effect = lower value
Chain of Receptor tyrosine-protein kinase erbB-2 (Homo sapiens) (P04626 whole entry, looked up): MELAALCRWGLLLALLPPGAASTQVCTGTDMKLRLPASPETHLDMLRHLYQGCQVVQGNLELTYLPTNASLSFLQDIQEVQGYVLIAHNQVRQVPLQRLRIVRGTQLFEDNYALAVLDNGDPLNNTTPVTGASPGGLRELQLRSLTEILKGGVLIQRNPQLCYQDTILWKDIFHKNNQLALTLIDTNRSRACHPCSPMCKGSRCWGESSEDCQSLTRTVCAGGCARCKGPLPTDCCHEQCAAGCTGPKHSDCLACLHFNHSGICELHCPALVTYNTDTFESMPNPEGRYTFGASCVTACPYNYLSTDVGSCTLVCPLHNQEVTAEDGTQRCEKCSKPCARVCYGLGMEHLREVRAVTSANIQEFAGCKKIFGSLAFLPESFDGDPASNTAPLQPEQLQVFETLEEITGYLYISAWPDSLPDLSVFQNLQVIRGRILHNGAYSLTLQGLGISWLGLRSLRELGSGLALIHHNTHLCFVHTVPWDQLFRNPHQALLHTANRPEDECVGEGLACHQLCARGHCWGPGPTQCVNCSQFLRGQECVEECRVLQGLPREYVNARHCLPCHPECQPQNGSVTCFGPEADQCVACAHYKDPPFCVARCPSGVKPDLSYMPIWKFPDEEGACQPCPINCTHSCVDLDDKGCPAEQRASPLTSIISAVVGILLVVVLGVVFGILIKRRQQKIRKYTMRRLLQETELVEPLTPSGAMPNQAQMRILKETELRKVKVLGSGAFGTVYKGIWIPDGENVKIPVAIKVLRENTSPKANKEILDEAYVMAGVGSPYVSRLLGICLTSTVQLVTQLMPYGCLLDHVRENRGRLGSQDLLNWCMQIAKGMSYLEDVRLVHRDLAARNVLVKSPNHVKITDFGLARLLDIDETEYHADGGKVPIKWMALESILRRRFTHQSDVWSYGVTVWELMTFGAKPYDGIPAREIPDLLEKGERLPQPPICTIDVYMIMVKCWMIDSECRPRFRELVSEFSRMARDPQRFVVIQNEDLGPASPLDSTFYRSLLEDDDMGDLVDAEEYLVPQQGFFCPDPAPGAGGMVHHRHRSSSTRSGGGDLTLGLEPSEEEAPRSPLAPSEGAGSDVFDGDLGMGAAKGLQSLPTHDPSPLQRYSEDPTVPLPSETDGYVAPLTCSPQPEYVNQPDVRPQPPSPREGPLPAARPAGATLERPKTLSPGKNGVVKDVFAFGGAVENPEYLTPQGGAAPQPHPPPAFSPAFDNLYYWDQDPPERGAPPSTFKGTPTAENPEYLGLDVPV

[3] = SK-BR-3 cell growth inhibitors, pilot screen, 24 h, human (AID 572;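 active = viability at or below 10% of carrier control in both of two separate runs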;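 also: compound exposure lasted between 18 and 24 h rather than exactly 24 h; 100% = carrier-treated control wells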); details: SK-BR-3 viability, CellTiter-Glo luminescence, at 10 µM, stronger effect = lower value
[4] = HUVEC growth inhibition – cell-based, human, primary screen (AID 575;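 active = viability at or below 30% in both replicate assays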;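 also: 100% = median of untreated cell wells with 0.1% DMSO on each plate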); details: HUVEC proliferation, CellTiter-Glo luminescence, 72 h; at 10 µM; stronger effect = lower value
Outline: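 material = primary HUVEC, no more than 12 passages | input = 1250 cells per well | controls = vehicle and MePR control wells | measured by = CTG luminescence | times = 72 h compound incubation | format = collagen-coated 384-well format | read-out = % viability vs DMSO wells | doses = single 10 µM dose, 0.1% DMSO, from 5x medium stock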

[5] = growth inhibitors of H69AR lung tumor, primary screen, human, duplicate replicates (AID 580;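 active = viability at or under a set limit in both replicates, limit being median viability minus 3 SD, cut at about 48% in these data, passing the limit was not always enough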;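 also: 100% = mean luminescence of untreated wells and 0% = no signal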); details: H69AR lung tumor cells viability, ATP luminescence, 72 h; at 10 µM; stronger effect = lower value
[6] = reversal of MRP1-mediated doxorubicin resistance, pilot screen, H69AR cells, doxorubicin co-treatment (AID 601;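 active = viability loss from added drug above about 55%, and viability with drug at most 40%, in both replicates, limit read from the data, passing the limit was not always enough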); details: CellTiter-Glo, 72 h, at 10 µM; for differential viability (reversal): stronger effect = higher value
[7] = 384-well plate pilot, post-Golgi transport modulator project, inhibition of yeast transport mutant growth (AID 636; in the data active = inhibition above about 31%); details: absorbance 615 nm, about 18 h, stronger effect = higher value
[8] = growth suppression of yeast trafficking mutant, preliminary HTS, modulators of trafficking downstream of Golgi apparatus project, 1536-format plate, OD 615 nm (AID 637; in the data active = inhibition above about 30%); details: yeast transport mutant growth, absorbance 615 nm, 18 h; stronger effect = higher value
[9] = H69AR cells + 2 uM doxorubicin, measured here: viability with 2 uM doxorubicin, stronger effect = lower value
[10] = H69AR cells, compound alone cytotoxicity

| Compound | viability [1] [%] | Her2 level [2] | viability [3] | viability [4] | viability [5] | differential viability (reversal) ([6]; H69AR cells + 2 uM doxorubicin) | viability [6, 9] [%] | viability [6, 10] [%] | inhibition [7] | inhibition [8] |
| --- | --- | --- | --- | --- | --- | --- | --- | --- | --- | --- |
| O=C(Cn1nc(C(F)(F)F)c2c1CCCC2)NCCN1CCOCC1 | 110 | 89% (inactive) | 110% (inactive) | 108% (inactive) | 91.5% (inactive) | 4.05% (inactive) | 87.5 | 91.5 | -1.18% (inactive) | 3.93% (inactive) |
| COCCn1nnnc1CN(CCCN1CCOCC1)Cc1cc2c(C)ccc(C)c2[nH]c1=O | 85 | 124% (inactive) | 85% (inactive) | 98.5% (inactive) | 68.7% (inactive) | -5.44% (inactive) | 74.1 | 68.7 | 4.55% (inactive) | -7.33% (inactive) |
| CCOC(=O)C1CCN(C(c2cc3cc(C)cc(C)c3[nH]c2=O)c2nnnn2C2CCCCC2)CC1 (stereo not given) | 69.5 | 80% (inactive) | 69.5% (inactive) | 57.3% (inactive) | 62.8% (inactive) | 5.56% (inactive) | 57.2 | 62.8 | -2.6% (inactive) | 2.38% (inactive) |
| O=C(c1cccnc1NCc1ccccc1)N1CCOCC1 | 77.5 | 126% (inactive) | 77.5% (inactive) | 86.4% (inactive) | 93.8% (inactive) | 0.76% (inactive) | 93 | 93.8 | 1.08% (inactive) | 23.2% (inactive) |
| COc1ccc(-n2ccnc2SCC(=O)NCc2ccc3c(c2)OCO3)cc1 | 128 | 89.5% (inactive) | 128% (inactive) | 95.3% (inactive) | 87.2% (inactive) | -5.35% (inactive) | 92.6 | 87.2 | -2.73% (inactive) | -1.9% (inactive) |
| Cc1cc(C(=O)NCCN2CCCCC2C)n(-c2ccccc2)n1 (stereo not given) | 87.5 | 116% (inactive) | 87.5% (inactive) | 92.3% (inactive) | 92.6% (inactive) | 3.49% (inactive) | 89.1 | 92.6 | -2.8% (inactive) | -3.77% (inactive) |
| O=C(O)C1CCCN1S(=O)(=O)c1ccc2ccccc2c1 (stereo not given) | 106 | 110% (inactive) | 106% (inactive) | 101% (inactive) | 95.6% (inactive) | -12% (inactive) | 108 | 95.6 | 0.27% (inactive) | 9.51% (inactive) |
| Cc1cnc(C(=O)Nc2ccc(-n3cnnn3)cc2)cn1 | 100 | 98.5% (inactive) | 100% (inactive) | 101% (inactive) | 105% (inactive) | 16.4% (inactive) | 88.9 | 105 | -4.93% (inactive) | -4.68% (inactive) |
| Cc1ccc2nc(NCCCN3CCOCC3)c(C=NCCCN3CCOCC3)c(=O)n2c1 | 102 | 84% (inactive) | 102% (inactive) | 99.1% (inactive) | 81.9% (inactive) | -4.68% (inactive) | 86.6 | 81.9 | -0.39% (inactive) | -12% (inactive) |
| COCCNC(=O)CC(NS(=O)(=O)c1ccc(NC(C)=O)cc1)C(C)C (stereo not given) | 97 | 122% (inactive) | 97% (inactive) | 81.2% (inactive) | 95.1% (inactive) | 11.4% (inactive) | 83.7 | 95.1 | -4.74% (inactive) | 5% (inactive) |
| CCC(Oc1ccc2ccccc2c1)C(=O)O (stereo not given) | 89.5 | 98.5% (inactive) | 89.5% (inactive) | 85.6% (inactive) | 80.1% (inactive) | -1.54% (inactive) | 81.6 | 80.1 | -3.33% (inactive) | 1.15% (inactive) |
| COc1ccc(CN(C(=O)CNC(=O)c2ccco2)C(C(=O)NC2CCCC2)c2ccco2)cc1 (stereo not given) | 91 | 106% (inactive) | 91% (inactive) | 103% (inactive) | 95.4% (inactive) | 7.6% (inactive) | 87.8 | 95.4 | -0.39% (inactive) | -5.48% (inactive) |
| CCOC(=O)CSc1nc(C)c(C(=O)OCC)s1 | 89 | 93.5% (inactive) | 89% (inactive) | 105% (inactive) | 101% (inactive) | 3.4% (inactive) | 97.8 | 101 | 0.92% (inactive) | -4.68% (inactive) |
| COc1ccccc1C(=O)Nc1ccc(S(=O)(=O)N2CCOCC2)cc1 | 104 | 104% (inactive) | 104% (inactive) | 92.9% (inactive) | 93.2% (inactive) | -0.52% (inactive) | 93.7 | 93.2 | -2.89% (inactive) | 4.59% (inactive) |
| Cn1c(SCC(=O)N2CCN(c3cccc(Cl)c3)CC2)nnc1-c1ccncc1 | 84 | 76% (inactive) | 84% (inactive) | 49.4% (inactive) | 79.8% (inactive) | -18.5% (inactive) | 98.3 | 79.8 | 3.59% (inactive) | -1.33% (inactive) |
| Cc1ccc(NC(=O)CN2CC(C)SC2=NC2CCCCC2)cc1 (stereo not given) | 84.5 | 113% (inactive) | 84.5% (inactive) | 96% (inactive) | 83.9% (inactive) | 0.935% (inactive) | 83 | 83.9 | -6.8% (inactive) | 1.94% (inactive) |
| O=C(CSc1nnc(-c2ccco2)c(-c2ccco2)n1)Nc1ccccc1 | 102 | 64% (inactive) | 102% (inactive) | 89.2% (inactive) | 77.6% (inactive) | -12.2% (inactive) | 89.8 | 77.6 | 2.63% (inactive) | 9.03% (inactive) |
| CCc1nnc(NC(=O)c2ccc(COc3ccc(C)cc3)o2)s1 | 104 | 93.5% (inactive) | 104% (inactive) | 99.5% (inactive) | 106% (inactive) | -4.93% (inactive) | 111 | 106 | -3.01% (inactive) | -3.17% (inactive) |
| CCOc1ccccc1NC(=O)CSc1c(C)n[nH]c1C | 90 | 88% (inactive) | 90% (inactive) | 109% (inactive) | 113% (inactive) | 19.8% (inactive) | 92.7 | 113 | -3.07% (inactive) | -3.71% (inactive) |
| Cc1cccc(-n2ccnc2SCC(=O)Nc2cc(C)on2)c1 | 96 | 102% (inactive) | 96% (inactive) | 96.3% (inactive) | 99.1% (inactive) | 18.6% (inactive) | 80.4 | 99.1 | 0.79% (inactive) | -4.91% (inactive) |
| Cc1ccccc1-n1c(=O)cc(N2CCN(C(=O)c3ccco3)CC2)[nH]c1=O | 86 | 100% (inactive) | 86% (inactive) | 100% (inactive) | 98.3% (inactive) | 9.79% (inactive) | 88.5 | 98.3 | 0.77% (inactive) | 0.17% (inactive) |
| Cc1ccc(CN2C(=O)CCC2C(=O)NCCCN2CCC(C)CC2)cc1 (stereo not given) | 98.5 | 88.5% (inactive) | 98.5% (inactive) | 93.7% (inactive) | 103% (inactive) | 2.18% (inactive) | 101 | 103 | -5.73% (inactive) | 6.89% (inactive) |
| CCNS(=O)(=O)c1c(C)cc(N2CCCC2=O)cc1C | 95.5 | 109% (inactive) | 95.5% (inactive) | 112% (inactive) | 98.8% (inactive) | 8.17% (inactive) | 90.6 | 98.8 | -3.87% (inactive) | -1.31% (inactive) |
| CCOC(=O)C1=C(O)C(=O)N(c2ccc(S(N)(=O)=O)cc2)C1c1ccccc1 (stereo not given) | 97.5 | 110% (inactive) | 97.5% (inactive) | 96.7% (inactive) | 96.7% (inactive) | 1.46% (inactive) | 95.2 | 96.7 | -6.53% (inactive) | -6.23% (inactive) |
| Cc1cc(C(=O)CSc2nc3ccccc3[nH]2)c(C)n1C | 100 | 86% (inactive) | 100% (inactive) | 120% (inactive) | 94.4% (inactive) | 12.8% (inactive) | 81.6 | 94.4 | -4.93% (inactive) | -8.36% (inactive) |
| O=C(Nc1ccon1)c1csc2c1CCCC2 | 92.5 | 85% (inactive) | 92.5% (inactive) | 83.2% (inactive) | 98.3% (inactive) | 10.9% (inactive) | 87.4 | 98.3 | -5.66% (inactive) | 2% (inactive) |
| COc1ccc(C2=Nn3c(nnc3-c3cccnc3)SC2)cc1 | 83.5 | 93.5% (inactive) | 83.5% (inactive) | 97.1% (inactive) | 64.7% (inactive) | -16.5% (inactive) | 81.2 | 64.7 | -6.32% (inactive) | 0.48% (inactive) |
| CC(=O)c1ccc(NC(=O)c2noc3c2CCCCC3)cc1 | 126 | 88% (inactive) | 126% (inactive) | 114% (inactive) | 98% (inactive) | 17.3% (inactive) | 80.6 | 98 | -5.26% (inactive) | 0.73% (inactive) |
